Source: PubChem
Shown are actives, neighbours in structure and some others; about 1.2% of the full set was active somewhere.
TNAP inh noacc – inhibitors of human TNAP without phosphate acceptor; P05186; purified TNAP, CDP-star luminescence, 30 min; inhibition, % at 20 µM; hit rate 0.26% among 200,000;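 active = tissue-nonspecific alkaline phosphatase inhibition above about 50% at 20 µM in the single-dose screen, limit read from the data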;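 note: 0% = DMSO negative control and 100% = EDTA positive control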
Target sequence (P05186 whole entry, looked up): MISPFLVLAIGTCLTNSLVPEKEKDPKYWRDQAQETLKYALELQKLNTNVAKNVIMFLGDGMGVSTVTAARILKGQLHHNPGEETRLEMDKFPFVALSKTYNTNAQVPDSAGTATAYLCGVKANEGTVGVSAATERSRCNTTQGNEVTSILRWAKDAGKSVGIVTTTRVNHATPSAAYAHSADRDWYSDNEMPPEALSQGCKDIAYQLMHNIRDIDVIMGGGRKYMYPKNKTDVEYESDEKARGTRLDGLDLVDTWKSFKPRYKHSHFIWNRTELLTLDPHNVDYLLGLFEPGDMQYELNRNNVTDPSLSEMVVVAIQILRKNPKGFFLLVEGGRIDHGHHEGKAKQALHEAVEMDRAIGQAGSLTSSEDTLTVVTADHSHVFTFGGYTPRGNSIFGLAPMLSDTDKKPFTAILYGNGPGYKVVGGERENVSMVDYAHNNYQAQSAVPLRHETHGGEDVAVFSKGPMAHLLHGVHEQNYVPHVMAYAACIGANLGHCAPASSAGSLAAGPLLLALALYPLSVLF
Efa HMGR inh – blocks class II HMG-CoA reductase of Enterococcus faecalis; purified E. faecalis HMGR, NADPH absorbance 340 nm kinetic; inhibition, % at 10 µM; hit rate 0.41% among 190,000;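 active = inhibition above a set limit, the median over all tested compounds plus 3 SD, cut at about 9.5% in these data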;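 note: enzyme runs in reverse so mevalonate oxidation gives rising NADPH absorbance; 0% = complete reaction with DMSO and 100% = background rate lacking mevalonate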
TNAP inh hi DEA – inhibitors of human TNAP at high phosphate acceptor concentration. P05186. purified TNAP, CDP-star luminescence, 1 M DEA. inhibition, % at 20 µM. hit rate 0.03% among 200,000;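 active = over 50% inhibition of tissue-nonspecific alkaline phosphatase at 20 µM in the single-dose screen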;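 note: plate controls were DMSO wells for no effect and EDTA-quenched wells as full inhibition for full effect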
Insulin prom inh – TRM-6 insulin promoter activity inhibition; AID 1273; TRM-6 cells, insulin promoter-eGFP reporter, imaging; reporter expression induced with tamoxifen; hit rate 0.9% among 130,000; inhibition, % at 2 µM;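 active = inhibition above the mean plus 3 SD, with well images judged a real hit on visual review, cut at about 60% in these data, passing the limit was not always enough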
TNAP act hi DEA – increases human TNAP activity under high phosphate acceptor concentration; purified TNAP, CDP-star luminescence, 1 M DEA, 30 min; active compounds read high; 0 = EDTA background, 1 = DMSO-only activity; activation factor at 20 µM; P05186; AID 1136; 200,000 tested, under 10 active;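 active = activation factor at least 2 at 20 µM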
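Dosing: 20 µM single point. System: human TNAP. Amount: TNAP 1/800 final. Incubation: 30 min, room temperature. Read-out: TNAP activation factor scaled between EDTA and DMSO control wells. Signal: luminescence from CDP-star hydrolysis. Medium: 1 M DEA, pH 9.8, Mg2+, Zn2+. Control set: EDTA negative control, DMSO positive control.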
The depositor's hits bear a star.

`COc1cc(NC(=O)COC(=O)C=C(C)C)c(C)cc1[N+](=O)[O-]` gave TNAP inh noacc -5, Efa HMGR inh -2, TNAP inh hi DEA 1 and TNAP act hi DEA 1.
`COc1ccccc1/C=C/C(=O)N1CCC(c2ccccc2)C1` (stereo unspecified) gave TNAP inh noacc -14, Efa HMGR inh -1, TNAP inh hi DEA -4, Insulin prom inh -3 and TNAP act hi DEA 1.
CCOC(=O)C1=NN(C(=O)COc2ccccc2)C(O)(c2ccc(Br)cc2)C1 (stereo unspecified) was read as TNAP inh noacc 51*, Efa HMGR inh -1, TNAP inh hi DEA 2 and TNAP act hi DEA 1.
N#CC1=C(N)Oc2n[nH]c(-c3ccccc3)c2C1c1ccncc1 (stereo unspecified) was read as TNAP inh noacc 53*, Efa HMGR inh -3, TNAP inh hi DEA -3 and TNAP act hi DEA 1.
`O=C(O)CN1CCCC1=Nc1ccccc1` gave TNAP inh noacc -9, Efa HMGR inh 2, TNAP inh hi DEA -2, Insulin prom inh 25 and TNAP act hi DEA 1.
For N/C(=N\OC(=O)CN1C(=O)c2ccccc2C1=O)c1ccc(Br)cc1 the results were TNAP inh noacc -2, Efa HMGR inh 13*, TNAP inh hi DEA 0 and TNAP act hi DEA 1.
CC(C)c1cc(C(N)=O)c(NC(=O)C2CCC2)s1 was read as TNAP inh noacc -3, Efa HMGR inh -2, TNAP inh hi DEA -8, Insulin prom inh 81* and TNAP act hi DEA 1.1.
CC1CCCC(NC(=O)C2CCN(S(=O)(=O)N3CCCCC3)CC2)C1C (stereo unspecified) was read as TNAP inh noacc -11, Efa HMGR inh 3, TNAP inh hi DEA -3 and TNAP act hi DEA 1.
Screening COc1ccc(C(=O)Nc2cccc(C(=O)NCc3ccco3)c2)cc1 returned TNAP inh noacc -17, Efa HMGR inh -7, TNAP inh hi DEA -8, Insulin prom inh 67* and TNAP act hi DEA 1.1.
`Cc1cc(NCCO)nc(-n2nc(C)cc2C)n1` gave TNAP inh noacc -7, Efa HMGR inh 0, TNAP inh hi DEA -4, Insulin prom inh 79* and TNAP act hi DEA 1.
`O=C(Nc1ccc(C(=O)O)cc1)/C(=C\c1ccc([N+](=O)[O-])cc1)NC(=O)c1ccc(Br)cc1` gave TNAP inh noacc 5, Efa HMGR inh -2, TNAP inh hi DEA 5, Insulin prom inh 47 and TNAP act hi DEA 1.
For CC(C)(C)c1ccc(CS(=O)CC(O)CO)cc1 (stereo unspecified) the results were TNAP inh noacc -6, Efa HMGR inh -4, TNAP inh hi DEA -3, Insulin prom inh 17 and TNAP act hi DEA 1.
For COc1cccc(Nc2nc3ccccc3n2C(C)C)c1 the results were TNAP inh noacc -2, Efa HMGR inh 1, TNAP inh hi DEA -2, Insulin prom inh 62* and TNAP act hi DEA 1.
CCCNC(=O)CSc1nc2ccc(OCC)cc2s1 was read as TNAP inh noacc -4, Efa HMGR inh 0, TNAP inh hi DEA -3, Insulin prom inh -50 and TNAP act hi DEA 1.
For O=C(NCCCn1ccnc1)Nc1ccc(Cl)cc1 the results were TNAP inh noacc -1, Efa HMGR inh 1, TNAP inh hi DEA 4, Insulin prom inh 77* and TNAP act hi DEA 1.
CCOC(=O)c1c(C)nc2ccc(Cl)cc2c1-c1ccccc1 was read as TNAP inh noacc -5, Efa HMGR inh 2, TNAP inh hi DEA -5, Insulin prom inh 35 and TNAP act hi DEA 1.1.
For CCCn1nnc(NC(=O)c2ccc(-c3ccccc3)cc2)n1 the results were TNAP inh noacc -12, Efa HMGR inh 5, TNAP inh hi DEA -5, Insulin prom inh -8 and TNAP act hi DEA 1.
For Cn1cnnc1Sc1ccc(C(=O)OCC(=O)NC2CC2)cc1[N+](=O)[O-] the results were TNAP inh noacc 5, Efa HMGR inh 15*, TNAP inh hi DEA -4, Insulin prom inh -43 and TNAP act hi DEA 1.
Screening COc1ccc(-n2ncc3c(NCc4ccc5c(c4)OCO5)ncnc32)cc1 returned TNAP inh noacc -5, Efa HMGR inh -1, TNAP inh hi DEA 0, Insulin prom inh 75* and TNAP act hi DEA 1.
CCOC(=O)c1sc(NC(=O)CSc2n[nH]c(-c3ccc(Cl)cc3Cl)n2)c(C#N)c1C was read as TNAP inh noacc 96*, Efa HMGR inh 1, TNAP inh hi DEA 37, Insulin prom inh -46 and TNAP act hi DEA 0.6.
For OCCN(C=NC1=NN(c2cccc(C(F)(F)F)c2)CC1)CCO the results were TNAP inh noacc 2, Efa HMGR inh -3, TNAP inh hi DEA 0, Insulin prom inh 3 and TNAP act hi DEA 1.
O=C(/C=C/Nc1ccc(Br)cc1F)c1ccco1 was read as TNAP inh noacc -13, Efa HMGR inh 9.8*, TNAP inh hi DEA -2, Insulin prom inh 59 and TNAP act hi DEA 1.
CCOc1ccc(C(=O)OCCN(CC)CC)cc1 was read as TNAP inh noacc -12, Efa HMGR inh 0, TNAP inh hi DEA 1, Insulin prom inh 80* and TNAP act hi DEA 1.
Screening COCCCn1cnc2c(c1=O)c1nc3ccccc3nc1n2-c1ccccc1 returned TNAP inh noacc -9, Efa HMGR inh -4, TNAP inh hi DEA -5, Insulin prom inh 91* and TNAP act hi DEA 1.1.
For Cc1ccccc1-n1c(SCC(=O)Nc2ccccc2)nc2nc3c(cc2c1=O)CCCC3 the results were TNAP inh noacc -14, Efa HMGR inh 13*, TNAP inh hi DEA 0, Insulin prom inh 11 and TNAP act hi DEA 1.
Screening Cc1ccc(/C=C/c2nc3ccccc3[nH]2)o1 returned TNAP inh noacc -9, Efa HMGR inh 5, TNAP inh hi DEA -2, Insulin prom inh 71* and TNAP act hi DEA 1.
CCOc1cc(CN2CCC(CO)(Cc3cccc(C(F)(F)F)c3)CC2)ccc1OC was read as TNAP inh noacc 2, Efa HMGR inh 2, TNAP inh hi DEA -2 and TNAP act hi DEA 1.
COc1c([N+](=O)[O-])c(=O)n(-c2ccccc2)c2ccccc12 was read as TNAP inh noacc -12, Efa HMGR inh 4, TNAP inh hi DEA -5, Insulin prom inh 23 and TNAP act hi DEA 1.
For O=C(CCn1cnnn1)Nc1ccc(F)cc1 the results were TNAP inh noacc -8, Efa HMGR inh 1, TNAP inh hi DEA -4 and TNAP act hi DEA 1.
O=C1NN(c2ccc(Cl)cc2)C(=O)/C1=C\c1ccc(-c2cccc(C(=O)O)c2)o1 was read as TNAP inh noacc 13, Efa HMGR inh 0, TNAP inh hi DEA 20, Insulin prom inh -40 and TNAP act hi DEA 0.8.
Screening CCOC(=O)Cc1csc(N/C(=N/S(=O)(=O)c2cc(Br)ccc2OCC)c2ccccc2)n1 returned TNAP inh noacc -12, Efa HMGR inh 3, TNAP inh hi DEA 2, Insulin prom inh -41 and TNAP act hi DEA 1.
CN(C)CCn1c(=S)[nH]c2ccccc2c1=O was read as TNAP inh noacc -7, Efa HMGR inh 1, TNAP inh hi DEA -1, Insulin prom inh -29 and TNAP act hi DEA 1.
Screening COc1ccc(-c2[nH]ncc2CN(Cc2nccn2C)C(C)C)c(F)c1 returned TNAP inh noacc 26, Efa HMGR inh 5, TNAP inh hi DEA -5 and TNAP act hi DEA 1.
